# Results reported in ChEMBL document CHEMBL1123302, “Antagonists of substance P. Further modifications of substance P antagonists obtained by replacing either positions 7, 9 or 7, 8 and 11 of SP with D-amino acid residues” (J Med Chem, 1986).
# Tests used:
# [1] = target: Metabotropic glutamate receptor 3 (Rattus norvegicus) (UniProt P31422); test: Antagonistic activity against Glutamate receptor in rat spinal cord at concentration of 10.0 uM.; assay type: functional, tissue-based
# Method in brief: (§1)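 Neonatal rat spinal cord, hemisected sagittally, superfused at 1 mL/min with oxygenated Krebs-Henseleit medium containing 0.5% urethane at room temperature. Agonists were given in 2-mL doses in the superfusate. Antagonist was superfused continuously for at least 15 min before agonist retesting. Read-out was ventral root depolarization (DC potential, ventral root vs cord body), measured as amplitude and area of response.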
# [2] = target: Metabotropic glutamate receptor 3 (Rattus norvegicus) (UniProt P31422); test: Antagonistic activity against Glutamate receptor in rat spinal cord at concentration of 0.5 uM.; assay type: functional, tissue-based; method in brief: as §1
# [3] = target: Metabotropic glutamate receptor 3 (Rattus norvegicus) (UniProt P31422); test: Antagonistic activity against Glutamate receptor in rat spinal cord at concentration of 1.0 uM.; assay type: functional, tissue-based; method in brief: as §1
# [4] = target: Metabotropic glutamate receptor 3 (Rattus norvegicus) (UniProt P31422); test: Antagonistic activity against Glutamate receptor in rat spinal cord at concentration of 5.0 uM.; assay type: functional, tissue-based; method in brief: as §1
# [5] = target: Metabotropic glutamate receptor 3 (Rattus norvegicus) (UniProt P31422); test: Antagonistic activity against Glutamate receptor in rat spinal cord at concentration of 25 uM.; assay type: functional, tissue-based; method in brief: as §1
# [6] = target: Metabotropic glutamate receptor 3 (Rattus norvegicus) (UniProt P31422); test: Antagonistic activity against Glutamate receptor in rat spinal cord at concentration of 5 uM.; assay type: functional, tissue-based; method in brief: as §1
# [7] = target: Metabotropic glutamate receptor 3 (Rattus norvegicus) (UniProt P31422); test: Antagonistic activity against Glutamate receptor in rat spinal cord at concentration of 50 uM.; assay type: functional, tissue-based; method in brief: as §1
# [8] = target: Substance-P receptor (Rattus norvegicus) (UniProt P14600); test: Antagonistic activity against Substance P(6-11) receptor in rat spinal cord at concentration of 50 uM.
# Sequence of Substance-P receptor (Rattus norvegicus) (P14600 whole entry, looked up): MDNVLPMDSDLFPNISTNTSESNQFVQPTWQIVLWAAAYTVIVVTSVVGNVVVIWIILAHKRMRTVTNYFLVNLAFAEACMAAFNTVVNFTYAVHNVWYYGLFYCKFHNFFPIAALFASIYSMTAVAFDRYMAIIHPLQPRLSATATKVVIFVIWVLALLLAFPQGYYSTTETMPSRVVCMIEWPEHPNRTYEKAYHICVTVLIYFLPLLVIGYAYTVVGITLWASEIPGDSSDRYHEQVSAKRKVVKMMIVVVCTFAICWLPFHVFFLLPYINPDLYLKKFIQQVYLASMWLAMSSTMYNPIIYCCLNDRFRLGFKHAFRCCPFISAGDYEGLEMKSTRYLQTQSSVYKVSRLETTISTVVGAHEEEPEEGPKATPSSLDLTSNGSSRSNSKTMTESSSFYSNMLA
# Substance-P receptor = Substance-P receptor (Rattus norvegicus, UniProt P14600); test: Histamine releasing activity of Substance P from isolated rat peritoneal mast cells; assay type: functional
# Sequence of Substance-P receptor (P14600 whole entry): as the sequence (P14600 whole entry, looked up) above
# Method in brief: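 Histamine release from isolated rat peritoneal mast cells, method of Fretwell et al. Dose-response curves were built over a range of concentrations, and EC50 values were calculated from the curves.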
# [9] = target: Metabotropic glutamate receptor 3 (Rattus norvegicus) (UniProt P31422); test: Antagonistic activity against Glutamate receptor in rat spinal cord at concentration of 10 uM.; assay type: functional, tissue-based; method in brief: as §1
# [10] = target: Substance-P receptor (Cavia porcellus) (UniProt P30547); test: Antagonistic activity against Substance P receptor in guinea pig ileum at concentration of 1 uM.; assay type: functional, tissue-based
# Sequence of Substance-P receptor (Cavia porcellus) (P30547 whole entry): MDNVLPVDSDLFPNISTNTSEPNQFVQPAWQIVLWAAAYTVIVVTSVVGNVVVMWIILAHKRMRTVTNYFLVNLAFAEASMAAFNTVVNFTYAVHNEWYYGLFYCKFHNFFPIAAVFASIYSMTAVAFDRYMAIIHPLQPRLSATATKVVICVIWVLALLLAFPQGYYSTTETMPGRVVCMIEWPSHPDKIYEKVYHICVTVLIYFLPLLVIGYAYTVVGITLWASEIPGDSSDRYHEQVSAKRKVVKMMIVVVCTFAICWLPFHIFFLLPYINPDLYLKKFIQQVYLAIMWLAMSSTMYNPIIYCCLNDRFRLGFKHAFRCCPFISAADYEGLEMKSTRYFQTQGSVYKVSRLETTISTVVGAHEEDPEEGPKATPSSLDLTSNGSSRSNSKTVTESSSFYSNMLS
# Method in brief: (§2)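 Distal ileum from Dunkin-Hartley guinea pigs (300-350 g, both sexes), held in a 5-mL bath of Krebs solution at 37 °C gassed with 95% O2/5% CO2. Agonist dose-response curves ran on a 3-min cycle with 1-min contact, then washout. Dose ratio = agonist EC50 with antagonist / EC50 alone. At least two preparations per compound; ratios below two were taken as insignificant.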
# [11] = target: Substance-P receptor (Cavia porcellus) (UniProt P30547); test: In vitro inhibition of substance P (6-11) hexapeptide induced contractions of the guinea pig ileum at 5 uM.; assay type: tissue-based
# Method in brief: (§3)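 Agonist (SP or SP(6-11)-hexapeptide) dose-response curves on a 3-min cycle with 1-min contact, then washout. Dose ratio = agonist EC50 with antagonist / EC50 alone. At least two preparations per compound; ratios below 2 taken as insignificant.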
# [12] = tested on: muscarinic acetylcholine receptor (Rattus norvegicus); test: Antagonistic activity against Carbachol receptor in rat spinal cord at concentration of 10 uM.
# [13] = target: Substance-P receptor (Rattus norvegicus) (UniProt P14600); test: Antagonistic activity against Substance P(6-11) receptor in rat spinal cord at concentration of 10 uM.
# [14] = tested on: muscarinic acetylcholine receptor (Rattus norvegicus); test: Antagonistic activity against Carbachol receptor in rat spinal cord at concentration of 50 uM.
# [15] = target: Substance-P receptor (Rattus norvegicus) (UniProt P14600); test: Antagonistic activity against Substance P receptor in rat spinal cord at concentration of 10 uM.
# [16] = target: Substance-P receptor (Rattus norvegicus) (UniProt P14600); test: Antagonistic activity against Substance P receptor in rat spinal cord at concentration of 50 uM.
# [17] = target: Substance-P receptor (Cavia porcellus) (UniProt P30547); test: In vitro inhibition of substance P induced contractions of the guinea pig ileum at 5 uM.; assay type: tissue-based; method in brief: as §3
# [18] = target: Substance-P receptor (Cavia porcellus) (UniProt P30547); test: Antagonistic activity against Substance P(6-11) receptor in guinea pig ileum at concentration of 1 uM.; assay type: functional, tissue-based; method in brief: as §2
# [19] = target: Metabotropic glutamate receptor 3 (Rattus norvegicus) (UniProt P31422); test: Antagonistic activity against Glutamate receptor in rat spinal cord at concentration of 50.0 uM.; assay type: functional, tissue-based; method in brief: as §1
# [20] = target: Substance-P receptor (Cavia porcellus) (UniProt P30547); test: Antagonistic activity against Substance P receptor in guinea pig ileum at concentration of 0.5 uM.; assay type: functional, tissue-based; method in brief: as §2
# [21] = target: Substance-P receptor (Cavia porcellus) (UniProt P30547); test: (§4) Antagonistic activity against Substance P receptor in guinea pig ileum at concentration of 10.0 uM.; assay type: functional, tissue-based; method in brief: as §2
# [22] = target: Substance-P receptor (Cavia porcellus) (UniProt P30547); test: Antagonistic activity against Substance P(6-11) receptor in guinea pig ileum at concentration of 1.0 uM.; assay type: functional, tissue-based; method in brief: as §2
# [23] = target: Substance-P receptor (Cavia porcellus) (UniProt P30547); test: Antagonistic activity against Substance P(6-11) receptor in guinea pig ileum at concentration of 0.5 uM.; assay type: functional, tissue-based; method in brief: as §2
# [24] = target: Substance-P receptor (Cavia porcellus) (UniProt P30547); test: (§5) Antagonistic activity against Substance P receptor in guinea pig ileum at concentration of 5.0 uM.; assay type: functional, tissue-based; method in brief: as §2
# [25] = target: Substance-P receptor (Cavia porcellus) (UniProt P30547); test: as §5; assay type: functional, tissue-based; method in brief: as §2; remark: listed apart in the source
# [26] = target: Substance-P receptor (Cavia porcellus) (UniProt P30547); test: as §4; assay type: functional, tissue-based; method in brief: as §2; remark: listed apart in the source
# [27] = target: Substance-P receptor (Cavia porcellus) (UniProt P30547); test: Antagonistic activity against Substance P receptor in guinea pig ileum at concentration of 1.0 uM.; assay type: functional, tissue-based; method in brief: as §2
# Sequence of Metabotropic glutamate receptor 3 (Rattus norvegicus) (P31422 23-879 limits assumed): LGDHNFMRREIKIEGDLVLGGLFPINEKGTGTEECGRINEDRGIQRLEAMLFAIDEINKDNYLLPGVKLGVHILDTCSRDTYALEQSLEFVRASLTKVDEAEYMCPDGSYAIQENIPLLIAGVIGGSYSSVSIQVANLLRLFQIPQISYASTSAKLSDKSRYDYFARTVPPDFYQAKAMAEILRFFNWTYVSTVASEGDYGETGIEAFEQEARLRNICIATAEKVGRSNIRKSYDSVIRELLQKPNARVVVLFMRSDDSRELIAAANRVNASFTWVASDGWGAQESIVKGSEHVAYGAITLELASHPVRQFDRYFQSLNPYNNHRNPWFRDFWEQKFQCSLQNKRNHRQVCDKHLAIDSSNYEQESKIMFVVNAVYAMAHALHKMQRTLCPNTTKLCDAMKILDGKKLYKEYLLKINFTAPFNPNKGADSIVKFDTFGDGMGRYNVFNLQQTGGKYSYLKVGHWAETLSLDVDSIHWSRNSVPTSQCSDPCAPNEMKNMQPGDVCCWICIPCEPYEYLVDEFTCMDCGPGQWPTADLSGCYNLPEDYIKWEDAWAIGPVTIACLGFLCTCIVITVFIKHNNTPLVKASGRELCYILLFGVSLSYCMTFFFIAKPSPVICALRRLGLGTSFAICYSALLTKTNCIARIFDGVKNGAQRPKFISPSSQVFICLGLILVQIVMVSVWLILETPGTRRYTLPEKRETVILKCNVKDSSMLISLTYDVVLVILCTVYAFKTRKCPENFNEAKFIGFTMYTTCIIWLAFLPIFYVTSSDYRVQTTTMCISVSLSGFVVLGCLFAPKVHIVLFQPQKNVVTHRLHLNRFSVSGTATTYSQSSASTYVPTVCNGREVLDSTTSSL
structure (smiles),measurement,setting,value
COC(=O)[C@@H](CCSC)NC(=O)[C@H](CC(C)C)N(C)C(=O)CN(C)C(=O)[C@H](Cc1ccccc1)NC(=O)[C@@H](Cc1ccccc1)NC(=O)[C@H](CCC(N)=O)NC(=O)[C@H](CCC(N)=O)NC(=O)C1CCCN1C(=O)[C@H](CCCCNC(=O)OCc1ccccc1)NC(=O)C1CCCN1C(=O)[C@H](CCCN=C(N)N)NC(=O)OCc1ccccc1 (stereo in doubt),Change in amplitude response,[1],-35%
same,Change in amplitude response,[2],6%
same,Change in amplitude response,[3],0%
same,Change in amplitude response,[4],0%
COC(=O)[C@@H](CCSC)NC(=O)[C@H](CC(C)C)NC(=O)CN(C)C(=O)[C@H](Cc1ccccc1)NC(=O)[C@@H](Cc1ccccc1)NC(=O)[C@H](CCC(N)=O)NC(=O)[C@H](CCC(N)=O)NC(=O)C1CCCN1C(=O)[C@H](CCCCNC(=O)OCc1ccccc1)NC(=O)C1CCCN1C(=O)[C@H](CCCN=C(N)N)NC(=O)OCc1ccccc1 (stereo in doubt),Change in amplitude response,[5],-24%
same,Change in amplitude response,[6],-15%
same,Change in amplitude response,[7],-36%
COC(=O)[C@H](CCSC)NC(=O)[C@H](CC(C)C)NC(=O)[C@@H](Cc1c[nH]c2ccccc12)NC(=O)[C@H](Cc1ccccc1)NC(=O)[C@@H](Cc1ccccc1)NC(=O)[C@H](CCCN=C(N)N)NC(=O)[C@H](CC(N)=O)NC(=O)OC(C)(C)C,Change in amplitude response,[8],-79%
same,IC50,Substance-P receptor,500 µM
same,Change in amplitude response,[9],-3%
same,Activity,[10],< 2 dose ratio
same,Activity,[11],16 dose ratio
same,Change in amplitude response,[12],-26%
same,Change in amplitude response,[13],-56%
same,Change in amplitude response,[14],-40%
same,Change in amplitude response,[7],11%
same,Change in amplitude response,[15],15%
same,Change in amplitude response,[16],-17%
same,Activity,[17],2.1 dose ratio
same,Activity,[18],4.4 dose ratio
COC(=O)[C@@H](CCSC)NC(=O)[C@@H](CC(C)C)SCCNC(=O)[C@@H](Cc1ccccc1)NC(=O)[C@H](Cc1ccccc1)NC(=O)[C@H](CCC(N)=O)NC(=O)[C@H](CCC(N)=O)NC(=O)[C@H]1CCCN1C(=O)[C@H](CCCCNC(=O)OCc1ccccc1)NC(=O)[C@H]1CCCN1C(=O)[C@H](CCCN=C(N)N)NC(=O)OCc1ccccc1,Change in amplitude response,[19],-25%
same,Change in amplitude response,[1],-31%
same,Change in amplitude response,[2],-7%
same,Change in amplitude response,[3],-12%
same,Activity,[20],2.4 dose ratio
same,Activity,[21],52 dose ratio
same,Activity,[22],20.1 dose ratio
same,Activity,[23],4.2 dose ratio
same,Change in amplitude response,[4],-23%
same,Activity,[24],38 dose ratio
same,Activity,[25],38 dose ratio
same,Activity,[26],52 dose ratio
same,Activity,[27],3.4 dose ratio
